Assay type in all cases: cell-based
The nature of series [1]: Cytotoxicity against mouse BMDC cells up to 10 uM after overnight incubation by MTT assay. The gist of the method:
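BMDC (10^5/well) incubated 18 h with graded concentrations alongside 0.5% DMSO vehicle and MPLA 1 μg/mL; cells lysed after overnight MTT incubation, absorbance 570 nm minus 650 nm reference. Triplicates, mean ± SEM, two independent experiments.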

The target of series [2] is Toll-like receptor 4 (Homo sapiens) (UniProt O00206). In words: Activation of TLR4 in human PBMC cells assessed as AUC of IL8 release at 10 uM after 18 hrs by ELISA relative to N-cyclohexyl-2-(4-oxo-3-phenyl-4,5-dihydro-3H-pyrimido[5,4-b]indol-2-ylthio)acetamide. The procedure, abridged: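 Human PBMC from buffy coats, 1 × 10^6/mL in complete RPMI, 18 h at 37 °C, 5% CO2 with compound at 10 μM; IL-8 in supernatant by ELISA, normalized to reference hit set at 100. LPS 10 ng/mL positive control.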
Toll-like receptor 4 (Homo sapiens), sequence (O00206 whole entry): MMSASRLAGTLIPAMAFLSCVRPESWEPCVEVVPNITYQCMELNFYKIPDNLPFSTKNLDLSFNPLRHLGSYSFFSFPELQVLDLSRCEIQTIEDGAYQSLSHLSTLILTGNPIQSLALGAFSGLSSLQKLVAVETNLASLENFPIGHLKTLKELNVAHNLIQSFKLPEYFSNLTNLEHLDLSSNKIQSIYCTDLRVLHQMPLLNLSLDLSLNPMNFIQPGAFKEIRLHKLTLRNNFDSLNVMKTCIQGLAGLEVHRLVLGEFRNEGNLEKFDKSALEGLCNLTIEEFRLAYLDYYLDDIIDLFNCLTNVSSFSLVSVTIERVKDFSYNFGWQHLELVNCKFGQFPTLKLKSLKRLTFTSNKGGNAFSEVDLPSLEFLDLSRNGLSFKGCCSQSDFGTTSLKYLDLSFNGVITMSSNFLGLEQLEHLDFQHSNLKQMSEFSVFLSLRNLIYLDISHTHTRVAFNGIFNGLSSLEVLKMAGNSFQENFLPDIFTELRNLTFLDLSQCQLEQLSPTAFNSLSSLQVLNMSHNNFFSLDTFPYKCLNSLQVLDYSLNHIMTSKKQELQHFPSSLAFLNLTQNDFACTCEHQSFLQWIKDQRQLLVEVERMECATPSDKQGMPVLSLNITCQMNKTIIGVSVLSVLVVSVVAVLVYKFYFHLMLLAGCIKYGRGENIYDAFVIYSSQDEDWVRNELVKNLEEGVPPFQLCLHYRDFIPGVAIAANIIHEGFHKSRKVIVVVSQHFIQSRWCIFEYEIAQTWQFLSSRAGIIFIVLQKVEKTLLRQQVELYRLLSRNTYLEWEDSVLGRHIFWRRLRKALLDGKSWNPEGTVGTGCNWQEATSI
(In general: In an ELISA, binding on a coated surface is turned into a signal by an enzyme label.)

In series [3] the target is T1, Toll-like receptor 4 (Mus musculus) (UniProt Q9QUK6).
T1 sequence (whole entry): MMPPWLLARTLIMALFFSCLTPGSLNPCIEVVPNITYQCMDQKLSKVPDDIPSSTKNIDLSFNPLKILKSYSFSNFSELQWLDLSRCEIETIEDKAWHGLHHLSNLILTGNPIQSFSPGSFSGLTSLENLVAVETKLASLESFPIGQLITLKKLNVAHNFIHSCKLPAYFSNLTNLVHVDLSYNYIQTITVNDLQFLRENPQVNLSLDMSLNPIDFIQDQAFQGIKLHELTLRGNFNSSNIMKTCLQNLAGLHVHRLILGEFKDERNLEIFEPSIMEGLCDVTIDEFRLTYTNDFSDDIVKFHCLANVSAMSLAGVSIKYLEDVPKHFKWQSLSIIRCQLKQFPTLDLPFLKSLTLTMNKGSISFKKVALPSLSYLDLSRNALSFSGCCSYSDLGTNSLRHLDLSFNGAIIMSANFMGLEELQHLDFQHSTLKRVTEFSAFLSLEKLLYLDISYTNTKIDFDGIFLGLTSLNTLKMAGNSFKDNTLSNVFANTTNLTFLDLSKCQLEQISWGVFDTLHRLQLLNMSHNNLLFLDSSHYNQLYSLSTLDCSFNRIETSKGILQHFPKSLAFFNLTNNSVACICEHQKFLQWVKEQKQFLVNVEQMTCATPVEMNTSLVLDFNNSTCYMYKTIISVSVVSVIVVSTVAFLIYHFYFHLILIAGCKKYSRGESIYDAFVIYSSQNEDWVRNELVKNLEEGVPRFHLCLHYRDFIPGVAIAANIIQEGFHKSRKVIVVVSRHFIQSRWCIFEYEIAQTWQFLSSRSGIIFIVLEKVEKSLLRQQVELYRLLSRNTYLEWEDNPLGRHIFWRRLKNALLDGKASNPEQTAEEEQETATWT
In words: Activation of mouse TLR4 transfected in HEK293 cells after 18 hrs by SEAP assay relative to N-cyclohexyl-2-(4-oxo-3-phenyl-4,5-dihydro-3H-pyrimido[5,4-b]indol-2-ylthio)acetamide. The procedure, abridged:
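Mouse TLR4 HEK-Blue cells (2.5 × 10^4/well) given titrated doses 312 nM–10 μM for 18 h, 0.5% DMSO vehicle; SEAP at 630 nm. Percent-activity curves, AUC by trapezoid method, normalized to reference hit set at 100. LPS 10 ng/mL control.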

Series [4] concerns the target Toll-like receptor 4 (Homo sapiens) (UniProt O00206). In words: Activation of human TLR4 transfected in HEK293 cells after 18 hrs by SEAP assay relative to N-cyclohexyl-2-(4-oxo-3-phenyl-4,5-dihydro-3H-pyrimido[5,4-b]indol-2-ylthio)acetamide. Set-up: concentration or dose not given beside the values. The gist of the method: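 Human TLR4 HEK-Blue cells (2.5 × 10^4/well) given compound at 10 μM for 18 h, 0.5% DMSO vehicle; SEAP in supernatant read at 630 nm, normalized to reference hit set at 100. LPS 10 ng/mL positive control.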

Series [5] has as its target T1, Toll-like receptor 4 (Mus musculus). Nature of the series: Activation of TLR4 in C57BL/6 mouse BMDC cells assessed as AUC of IP10 release at 5 uM after 18 hrs by ELISA relative to N-cyclohexyl-2-(4-oxo-3-phenyl-4,5-dihydro-3H-pyrimido[5,4-b]indol-2-ylthio)acetamide.
Series [6] has the same target. Nature of the series: Activation of TLR4 in C57BL/6 mouse BMDC cells assessed as AUC of IL6 release after 18 hrs by ELISA relative to N-cyclohexyl-2-(4-oxo-3-phenyl-4,5-dihydro-3H-pyrimido[5,4-b]indol-2-ylthio)acetamide. The gist of the method: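 C57BL/6 bone marrow DC, 10^5 cells/well in RPMI-10% FCS, 18 h at 37 °C with titrated doses 312 nM–10 μM; supernatant IL-6 by ELISA. Each curve converted to percent activity (background subtracted, plate-adjusted), AUC by trapezoid method, normalized to reference hit set at 100 per experiment. LPS 10 ng/mL positive control; 0.5% DMSO vehicle.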

In the case of `N#CCn1c2ccccc2c2nc(SCC(=O)NC3CCCCC3)n(-c3ccccc3)c(=O)c21`, the Activity entry in series [1] was “Non-toxic”; in series [2], 30%; in series [3], 55%; in series [4] it was 19%; in series [5], 64%; in series [6] it was 98%.

Consider `CCCCCCNC(=O)CSc1nc2c([nH]c3ccccc32)c(=O)n1-c1ccccc1`, for which the Activity in series [2] was 7%; in series [3], 4%; in series [4], 8%; in series [5] it was under 1%; in series [6] it was under 1%.

Take `CC(C)(C)NC(=O)CSc1nc2c([nH]c3ccccc32)c(=O)n1-c1ccccc1`: the Activity was 5% in series [2]; under 1% in series [3]; 6% in series [4]; under 1% in series [5]; under 1% in series [6].

Turning to `CC(C)CCNC(=O)CSc1nc2c([nH]c3ccccc32)c(=O)n1-c1ccccc1`, the Activity in series [2] stood at 53%; in series [3], 56%; in series [4], 38%; in series [5], 62%; in series [6] it was 61%.

Take `NC(=O)Cn1c2ccccc2c2nc(SCC(=O)NC3CCCCC3)n(-c3ccccc3)c(=O)c21`: the Activity in series [2] amounted to 4%; in series [3], 8%; in series [4], 11%; in series [5], 1%; in series [6], 1%.

For the compound `Cc1ccc(-n2c(SCC(=O)NC3CCCCC3)nc3c([nH]c4ccccc43)c2=O)cc1`, the Activity in series [2] is 6%; in series [3], 2%; in series [4] it was 2%; in series [5], under 1%; in series [6] it was under 1%.

On to `CCCCNC(=O)CSc1nc2c([nH]c3ccccc32)c(=O)n1-c1ccccc1`, for which the Activity in series [2] is 29%; in series [3] it was 31%; in series [4] it was 32%; in series [5], 61%; in series [6], 49%.

Consider `O=C(CSc1nc2c([nH]c3ccccc32)c(=O)n1C1CCCCC1)NC1CCCC1`, for which the Activity amounted to 14% in series [2]; 19% in series [3]; 33% in series [4]; 47% in series [5]; 47% in series [6].

As to `CCNC(=O)CSc1nc2c([nH]c3ccccc32)c(=O)n1-c1ccccc1`, the Activity in series [2] is 4%; in series [3], under 1%; in series [4] it was 8%; in series [5], under 1%; in series [6], under 1%.

For `O=C(CSc1nc2c([nH]c3ccccc32)c(=O)n1-c1ccccc1)NCc1ccco1`, the Activity in series [2] came out at 15%; in series [3] it was 5%; in series [4], 27%; in series [5], 26%; in series [6] it was 18%.

`O=C(CSc1nc2c([nH]c3ccccc32)c(=O)n1-c1ccc2ccccc2c1)NC1CCCCC1`: the Activity is under 1% in series [2]; 6% in series [3]; 3% in series [4]; under 1% in series [5]; 3% in series [6].

`O=C(CSc1nc2c([nH]c3ccccc32)c(=O)n1-c1ccccc1)NC1CCCCCC1`: the Activity was 118% in series [2]; 99% in series [3]; 100% in series [4]; 107% in series [5]; 126% in series [6].

Take `Cn1c2ccccc2c2nc(SCC(=O)NC3CCCCC3)n(-c3ccccc3)c(=O)c21`: the Activity result was “Non-toxic” in series [1]; 79% in series [2]; 100% in series [3]; 92% in series [4]; 99% in series [5]; 101% in series [6].

Take `O=C(CSc1nc2c([nH]c3ccccc32)c(=O)n1-c1ccccc1)NC1CCCC1`: the Activity amounted to 5% in series [2]; 28% in series [3]; 23% in series [4]; 52% in series [5]; 53% in series [6].

For `CCCn1c2ccccc2c2nc(SCC(=O)NC3CCCCC3)n(-c3ccccc3)c(=O)c21`, the Activity entry in series [1] was “Non-toxic”.

Values taken from ChEMBL document CHEMBL2384907, “Identification of substituted pyrimido[5,4-b]indoles as selective Toll-like receptor 4 ligands” (J Med Chem, 2013).
